{
  "source": "paper PMC7458062",
  "about": "(ACS Infectious Diseases, 2020)",
  "key": {"[1]": {"tested_on": "P. aeruginosa 18SH strain, blaPDC", "assay_type": "cell-based", "details": "Pseudomonas aeruginosa, read-out: MIC of CAZ, P. aer. 18SH blaPDC", "method_in_brief": "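CLSI broth microdilution in Mueller-Hinton broth, with inoculum at 6 × 10^4 cfu/mL final. Ceftazidime was tested from 128 to 0.06 μg/mL, with test compound held constant at 4 μg/mL. Plates were incubated overnight at 37 °C and MICs were recorded the next day.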"}, "E. coli DH10B blaCTX-M-9": {"tested_on": "E. coli DH10B blaCTX-M-9", "assay_type": "cell-based", "details": "Escherichia coli, read-out: MIC of FEP, E. coli, DH10B blaCTX-M-9"}},
  "data": [
    {"smiles": "CC(C)(O/N=C(\\C(=O)N[C@@H]1C(=O)N2C(C(=O)[O-])=C(C[n+]3ccccc3)CS[C@H]12)c1csc(N)n1)C(=O)O", "note": "[CAZ, ceftazidime]", "values": [
      {"measurement": "MIC", "setting": "[1]", "value": 64, "unit": "µg/mL"}
    ]},
    {"smiles": "CO/N=C(\\C(=O)N[C@@H]1C(=O)N2C(C(=O)[O-])=C(C[N+]3(C)CCCC3)CS[C@H]12)c1csc(N)n1", "note": "[FEP, cefepime]", "values": [
      {"measurement": "MIC", "setting": "E. coli DH10B blaCTX-M-9", "value": 8, "unit": "µg/mL"}
    ]}
  ]
}
